In ChEMBL document CHEMBL1153269, “Design and synthesis of new hydroxyethylamines as inhibitors of D-alanyl-D-lactate ligase (VanA) and D-alanyl-D-alanine ligase (DdlB)” (Bioorg Med Chem Lett, 2009):
Active and inactive are the calls of the source. The calls are words filed in the database; no cut-off is given here.

Experiments:
[1] = molecular target: T1, Vancomycin/teicoplanin A-type resistance protein VanA (Enterococcus faecium) (UniProt P25051); test: Inhibition of Enterococcus faecium VanA at 10 mM by pyruvate kinase/lactate dehydrogenase coupled assay
T1 sequence (whole entry): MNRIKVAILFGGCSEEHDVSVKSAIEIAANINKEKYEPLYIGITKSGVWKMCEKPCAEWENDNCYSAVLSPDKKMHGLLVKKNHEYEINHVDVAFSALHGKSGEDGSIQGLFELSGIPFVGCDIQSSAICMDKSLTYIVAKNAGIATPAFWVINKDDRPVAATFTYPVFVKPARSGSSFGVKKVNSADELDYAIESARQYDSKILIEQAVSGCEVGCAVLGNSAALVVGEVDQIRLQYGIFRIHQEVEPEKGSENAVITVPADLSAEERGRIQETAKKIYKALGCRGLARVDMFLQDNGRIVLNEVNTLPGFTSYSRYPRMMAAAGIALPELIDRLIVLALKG
In short: (§1)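 VanA measured by NADH depletion at 340 nm via PK/LDH coupling, 37 °C. Buffer 100 mM Hepes pH 7.5, 10 mM MgCl2, 10 mM KCl, 10% (v/v) DMSO ± compound; 2 mM PEP, 0.2 mM ATP, PK, LDH, NADH; substrates 8 mM D-Ala and 1.78 mM D-Lac; started by adding VanA.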

Escherichia coli [2] = test: Inhibition of Escherichia coli […] at 10 mM by pyruvate kinase/lactate dehydrogenase coupled assay
Escherichia coli [3] = test: Inhibition of Escherichia coli […] at 500 uM by pyruvate kinase/lactate dehydrogenase coupled assay
[4] = molecular target: T1, Vancomycin/teicoplanin A-type resistance protein VanA (Enterococcus faecium); test: Inhibition of Enterococcus faecium VanA at 500 uM by pyruvate kinase/lactate dehydrogenase coupled assay; in short: as §1
[5] = molecular target: T2, Vancomycin/teicoplanin A-type resistance protein VanA (Enterococcus faecium, UniProt P25051); test: Inhibition of Enterococcus faecium VanA by pyruvate kinase/lactate dehydrogenase coupled assay; in short: as §1
T2 sequence (P25051 whole entry): T1 sequence (whole entry)

[6] = Inhibition of Escherichia coli […] by pyruvate kinase/lactate dehydrogenase coupled assay

| Compound | Activity [1] | Activity (Escherichia coli [2]) | inhibition (Escherichia coli [3]) | inhibition [4] | IC50 [5] [µM] | IC50 [6] [µM] |
| --- | --- | --- | --- | --- | --- | --- |
| O=S(=O)(NCC(O)CN1CCOCC1)c1ccc(F)cc1 (stereo unspecified) | inactive | inactive | – | – | – | – |
| COc1ccc(S(=O)(=O)NCC(CN2CCOCC2)OP(=O)(O)Oc2ccccc2)cc1 (stereo unspecified) | – | – | inactive | inactive | – | – |
| O=P(O)(O)OC(CNS(=O)(=O)c1ccc(F)cc1)CN1CCOCC1 (stereo unspecified) | – | – | 77% | 75% | 290 | 136 |
| COc1ccc(S(=O)(=O)NCC(O)CN2CCOCC2)cc1 (stereo unspecified) | inactive | inactive | – | – | – | – |
| O=P(O)(Oc1ccccc1)OC(CNS(=O)(=O)c1ccc(F)cc1)CN1CCOCC1 (stereo unspecified) | – | – | inactive | 65% | – | – |
| COc1ccc(S(=O)(=O)NCC(CN2CCOCC2)OP(=O)(O)O)cc1 (stereo unspecified) | – | – | 83% | 83% | 224 | 110 |
